Data set [1] concerns the target Mitogen-activated protein kinase 1 (Homo sapiens) (UniProt P28482). The experiment in a line: Inhibition of MAPK2 (unknown origin) at 10 uM.
Data set [2] has as its target Mitogen-activated protein kinase 11 (Homo sapiens) (UniProt Q15759). The experiment in a line: Inhibition of p38MAPK beta (unknown origin) at 10 uM relative to control.
In data set [3] the target is Casein kinase I isoform delta (Homo sapiens) (UniProt P48730). The experiment in a line: Inhibition of CK1delta (unknown origin) at 3 uM relative to control.
Chain of Casein kinase I isoform delta (Homo sapiens) (P48730 whole entry, looked up, canonical isoform): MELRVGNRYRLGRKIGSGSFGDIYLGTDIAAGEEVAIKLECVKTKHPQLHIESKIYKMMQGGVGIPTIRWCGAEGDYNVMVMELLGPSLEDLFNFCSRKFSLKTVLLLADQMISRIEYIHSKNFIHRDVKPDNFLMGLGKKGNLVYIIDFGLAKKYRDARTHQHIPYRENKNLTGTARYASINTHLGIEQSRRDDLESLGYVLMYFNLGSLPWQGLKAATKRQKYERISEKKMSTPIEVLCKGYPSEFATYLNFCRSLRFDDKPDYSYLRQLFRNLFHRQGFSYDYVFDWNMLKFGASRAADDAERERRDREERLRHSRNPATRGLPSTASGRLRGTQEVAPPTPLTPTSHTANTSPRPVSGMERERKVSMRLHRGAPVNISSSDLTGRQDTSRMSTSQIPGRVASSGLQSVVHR
Data set [4] addresses Voltage-gated inwardly rectifying potassium channel KCNH2 (Homo sapiens, UniProt Q12809). In words: Inhibition of human ERG expressed in HEK293 cells by patch clamp method. Format: cell-based.
The target in data set [5] is Dual specificity mitogen-activated protein kinase kinase 6 (Homo sapiens) (UniProt P52564). In words: Inhibition of MKK6 (unknown origin) assessed as decrease in p38alpha MAPK phosphorylation at 10 uM relative to control.
Chain of Dual specificity mitogen-activated protein kinase kinase 6 (Homo sapiens) (P52564 whole entry): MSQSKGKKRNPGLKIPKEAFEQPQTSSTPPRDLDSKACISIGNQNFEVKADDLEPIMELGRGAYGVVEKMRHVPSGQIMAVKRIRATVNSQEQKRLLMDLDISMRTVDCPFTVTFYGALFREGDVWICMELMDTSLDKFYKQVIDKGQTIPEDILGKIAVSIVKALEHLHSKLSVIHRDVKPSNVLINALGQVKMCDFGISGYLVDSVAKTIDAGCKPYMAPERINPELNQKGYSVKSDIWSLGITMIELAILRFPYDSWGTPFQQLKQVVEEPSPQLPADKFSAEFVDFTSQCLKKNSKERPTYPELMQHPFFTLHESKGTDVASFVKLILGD
Data set [6] is filed under the species Homo sapiens. In words: Inhibition of p70S6K (unknown origin) at 10 uM relative to control.
For data set [7], the species on record is Homo sapiens. In words: Inhibition of PDE4 in LPS-stimulated human whole blood assessed as decrease in leukotriene B4 level in plasma.
The nature of data set [8]: Apparent permeability in human Caco2 cells at 10 uM. It counts as ADME, cell-based. Particulars: Caco-2. (In general: Passage across Caco-2 layers is used to estimate intestinal permeability.)
For the next data set, the system named is Liver. The experiment in a line: Drug metabolism in rat liver microsomes assessed as 4-(4-(4-fluorophenyl)-1-methyl-2-(methylsulfinyl)-1H-imidazol-5-yl)pyridin-2-amine formation at 10 to 100 uM. Format: ADME, microsome. In short, it runs like this:
(§1)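 Test compound incubated at 10, 30 and 100 μM with liver microsomes from rat, Cynomolgus monkey or human, and metabolites monitored.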
(Liver microsomes are a subcellular fraction often used to study metabolism.)

Data set [9] in a line: Drug metabolism in cynomolgus monkey liver microsomes assessed as N-(4-(4-(4-fluorophenyl)-1-methyl-2-(methylsulfinyl)-1H-imidazol-5-yl)pyridin-2-yl)acetamide formation at 10 to 100 uM. Format: ADME, Macaca fascicularis, microsome. The method, boiled down:
as §1

For data set [10], the system named is Rattus norvegicus. The experiment in a line: In vivo inhibition of P38 MAPKalpha in Lewis rat assessed as decrease in LPS-stimulated TNFalpha level in serum at 10 mg/kg, po pretreated for 3 hrs followed by LPS addition measured after 1.5 hrs post dose. Format: functional, organism-based. The method, boiled down:
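Lewis rats, n = 8/group: females dosed orally at 10 mg/kg at −1, −3 or −5 h relative to LPS challenge, plus one male group dosed at −1 h. Male and female vehicle controls were given at −1 h. Serum TNFα was measured after LPS and compared with vehicle.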

Another data set concerns Mus musculus. The experiment in a line: In vivo inhibition of P38 MAPKalpha in BALB/c mouse assessed as decrease in LPS/GalN-stimulated TNFalpha level in plasma at 30 mg/kg, po administered via gavage pretreated for 1 hr followed by LPS/GalN addition measured after 1.5 hrs relative to control. It counts as functional. In short, it runs like this:
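Male BALB/c mice, n = 6/group, given 3, 10 or 30 mg/kg orally by gavage 1 h before i.p. D-GalN (500 mg/kg) plus LPS (1.5 μg/kg). Blood was taken by cardiac puncture and plasma TNFα measured against a vehicle-only control.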

For data set [11], the system named is Rattus norvegicus. The experiment in a line: Antiarthritic activity in Lewis rat assessed as decrease in collagen-induced arthritic score at 25 mg/kg, po bid administered for 10 days. Format: functional, organism-based. In short, it runs like this: (§2)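 Collagen-induced arthritis in male Lewis rats (5–6 per group). Groups received vehicle, dexamethasone 1 mg/kg, test item 50 mg/kg once daily, or 25 mg/kg twice daily for 10 days. Body weight, arthritic score and paw volume were monitored, and serum COMP was measured at the end.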

For data set [12], the system named is Rattus norvegicus. In words: Antiarthritic activity in Lewis rat assessed as collagen oligomeric matrix protein level in serum at 50 mg/kg, po qd administered for 10 days (Rbv = 0.17 +/- 0.02 U/l). It counts as functional. In short, it runs like this:
as §2

The test system of data set [13] is Rattus norvegicus. The experiment in a line: Antiarthritic activity in Lewis rat assessed as collagen oligomeric matrix protein level in serum at 25 mg/kg, po bid administered for 10 days (Rbv = 0.17 +/- 0.02 U/l). It counts as functional. The method, boiled down: as §2
The nature of data set [14]: Cmax in mongrel dog at 30 mg/kg, po by LC-MS/MS analysis. Format: ADME, organism-based, Canis lupus familiaris. Set-up: dose 30 mg/kg, route oral. Particulars: in vivo. The method, boiled down: (§3)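 Oral single-dose PK; plasma concentrations of parent and metabolite measured. Dogs: blood sampled 0.25 to 24 h after dosing. Humans: healthy subjects, placebo-controlled single-blind randomized consecutive dosing, plasma sampled predose and 0.25–36 h post dose. 10 mg also given fasting and fed in crossover. Parameters derived from individual concentration–time profiles.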

The nature of data set [15]: Tmax in mongrel dog at 30 mg/kg, po by LC-MS/MS analysis. It counts as ADME, organism-based, Canis lupus familiaris. The conditions noted are these: in vivo.
A short description of data set [16]: Cmax in Beagle dog at 40 mg/kg, po by LC-MS/MS analysis. It counts as ADME, organism-based, Canis lupus familiaris. Further details: dose 40 mg/kg, route oral. The conditions noted are these: in vivo. The method, boiled down: (§4)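 Toxicokinetics from a maximum-tolerated-dose study in four Beagle dogs given 40 mg/kg orally. Plasma levels of both parent and its predominant metabolite were monitored.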

Data set [17] can be described thus: Half life in Beagle dog at 40 mg/kg, po by LC-MS/MS analysis. Particulars: in vivo. Format: ADME, organism-based, Canis lupus familiaris. In short, it runs like this: as §3
The nature of data set [18]: AUC (0 to t) in Beagle dog at 40 mg/kg, po by LC-MS/MS analysis. Format: ADME, organism-based, Canis lupus familiaris. Particulars: in vivo. In short, it runs like this: as §4
Data set [19] can be described thus: Cmax in cynomolgus monkey at 20 mg/kg, po measured on day 1 and 27 post dose by LC-MS/MS analysis. Format: ADME, organism-based, Macaca fascicularis. Further details: dose 20 mg/kg, route oral. The conditions noted are these: in vivo. In short, it runs like this: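 Within a 4-week oral toxicity study, Cynomolgus monkeys received 6, 12 or 20 mg/kg daily. Blood was sampled from 0.5 to 24 h post dose on days 1 and 27. Tmax, Cmax, T1/2 and AUC0–24 came from individual profiles of parent and metabolite.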

The test system of data set [20] is Rattus norvegicus. In words: Toxicity in rat assessed as effect on central nervous system at 30 to 300 mg/kg, po administered as single dose. It counts as organism-based. Particulars: in vivo.
Data set [21] relates to Rattus norvegicus. In words: Toxicity in single po dosed rat assessed as effect on respiratory rate at 30 mg/kg, po administered as single dose. It counts as organism-based. Particulars: in vivo.
Data set [22] relates to Rattus norvegicus. The experiment in a line: Toxicity in rat assessed as soft feces at 30 to 300 mg/kg, po administered as single dose. It counts as organism-based. The conditions noted are these: in vivo.
A further data set deals with Cynomolgus monkey. The experiment in a line: Toxicity in cynomolgus monkey assessed as decrease in PQ at 6 to 20 mg/kg, po. Format: organism-based, Macaca fascicularis. Particulars: in vivo.
Data set [23] deals with Rattus norvegicus. The experiment in a line: Toxicity in Sprague-Dawley rat assessed as increase in piloerection at 150 mg/kg, po administered via gavage for daily 28 days followed by 2 weeks off without dosing. Format: organism-based. Particulars: in vivo.
The subject of data set [24] is Rattus norvegicus. The experiment in a line: Toxicity in Sprague-Dawley rat assessed as increase in histopathological changes at 150 mg/kg, po administered via gavage for daily 28 days followed by 2 weeks off without dosing. The conditions noted are these: in vivo. Format: organism-based.
Data set [25] is described as follows: Toxicity in cynomolgus monkey for 28 days. The conditions noted are these: in vivo. Further details: species or system Macaca fascicularis. The method, boiled down:
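Cynomolgus monkeys, 32 in total, 3–5 per group. Dosed for 28 days with vehicle or 6, 12 or 20 mg/kg; the high dose was raised to 25 mg/kg/day after 1 week. Two males and two females from the control and high-dose groups were followed through a further 2-week treatment-free period. Deaths and clinical signs recorded.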

Data set [26] relates to Escherichia coli. The experiment in a line: Genotoxicity in Escherichia coli in presence of S9 fraction by Ames test. Format: toxicity. The method, boiled down: (§5)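 Bacterial reverse mutation (Ames) test in S. typhimurium and E. coli strains, run with and without S9 mix.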
(In the Ames test, an excess of revertant colonies over the control signals mutagenicity.)

Data set [27] has as its system Escherichia coli. The experiment in a line: Genotoxicity in Escherichia coli in absence of S9 fraction by Ames test. It counts as toxicity. In short, it runs like this: as §5
Data set [28] can be described thus: Drug metabolism in human primary hepatocytes assessed as CBS-3733 formation at 10 to 100 uM. It counts as ADME, cell-based, Hepatocyte.

The source made the active and inactive calls. No cut-off for these calls is given here.

Chain of Mitogen-activated protein kinase 1 (Homo sapiens) (P28482 whole entry): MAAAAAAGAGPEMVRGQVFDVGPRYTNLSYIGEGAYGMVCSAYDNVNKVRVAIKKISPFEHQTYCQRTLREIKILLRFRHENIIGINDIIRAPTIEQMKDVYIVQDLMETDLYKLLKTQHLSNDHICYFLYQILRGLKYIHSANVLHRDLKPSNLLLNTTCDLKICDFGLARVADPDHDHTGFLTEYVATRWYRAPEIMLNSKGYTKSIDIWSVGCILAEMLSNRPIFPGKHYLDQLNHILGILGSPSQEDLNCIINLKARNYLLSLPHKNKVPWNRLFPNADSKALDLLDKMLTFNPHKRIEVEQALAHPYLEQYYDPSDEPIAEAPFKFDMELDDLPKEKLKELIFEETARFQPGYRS
Chain of Voltage-gated inwardly rectifying potassium channel KCNH2 (Q12809 whole entry): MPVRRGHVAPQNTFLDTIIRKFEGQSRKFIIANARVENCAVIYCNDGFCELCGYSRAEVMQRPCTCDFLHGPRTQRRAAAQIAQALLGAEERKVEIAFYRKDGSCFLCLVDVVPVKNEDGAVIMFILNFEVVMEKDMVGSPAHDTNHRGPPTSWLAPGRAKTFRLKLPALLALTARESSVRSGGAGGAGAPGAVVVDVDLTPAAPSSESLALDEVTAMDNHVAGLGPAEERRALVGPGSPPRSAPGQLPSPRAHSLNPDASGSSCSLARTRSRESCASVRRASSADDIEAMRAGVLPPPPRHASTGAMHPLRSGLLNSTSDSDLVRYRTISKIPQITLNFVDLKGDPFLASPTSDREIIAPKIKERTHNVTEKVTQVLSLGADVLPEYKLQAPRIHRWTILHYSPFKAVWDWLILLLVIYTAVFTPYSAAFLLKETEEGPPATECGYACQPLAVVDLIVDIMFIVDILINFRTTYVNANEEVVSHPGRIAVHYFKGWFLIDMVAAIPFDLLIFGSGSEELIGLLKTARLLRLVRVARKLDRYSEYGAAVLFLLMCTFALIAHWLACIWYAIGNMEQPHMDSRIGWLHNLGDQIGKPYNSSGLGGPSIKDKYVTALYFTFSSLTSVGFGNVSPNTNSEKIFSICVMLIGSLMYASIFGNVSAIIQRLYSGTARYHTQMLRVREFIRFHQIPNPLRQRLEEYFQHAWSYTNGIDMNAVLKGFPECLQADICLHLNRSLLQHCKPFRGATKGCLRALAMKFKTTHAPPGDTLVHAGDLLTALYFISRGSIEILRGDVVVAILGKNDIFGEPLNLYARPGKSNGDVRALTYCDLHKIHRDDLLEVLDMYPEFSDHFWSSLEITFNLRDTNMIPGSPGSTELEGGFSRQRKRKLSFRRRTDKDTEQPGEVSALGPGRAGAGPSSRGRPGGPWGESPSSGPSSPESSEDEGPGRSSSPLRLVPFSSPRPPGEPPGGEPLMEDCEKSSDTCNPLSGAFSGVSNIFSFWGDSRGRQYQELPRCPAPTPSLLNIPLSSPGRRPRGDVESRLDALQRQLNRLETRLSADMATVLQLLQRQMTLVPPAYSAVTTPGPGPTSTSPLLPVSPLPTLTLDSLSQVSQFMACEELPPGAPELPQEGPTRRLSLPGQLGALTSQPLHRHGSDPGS
Chain of Mitogen-activated protein kinase 11 (Homo sapiens) (Q15759 whole entry, canonical isoform): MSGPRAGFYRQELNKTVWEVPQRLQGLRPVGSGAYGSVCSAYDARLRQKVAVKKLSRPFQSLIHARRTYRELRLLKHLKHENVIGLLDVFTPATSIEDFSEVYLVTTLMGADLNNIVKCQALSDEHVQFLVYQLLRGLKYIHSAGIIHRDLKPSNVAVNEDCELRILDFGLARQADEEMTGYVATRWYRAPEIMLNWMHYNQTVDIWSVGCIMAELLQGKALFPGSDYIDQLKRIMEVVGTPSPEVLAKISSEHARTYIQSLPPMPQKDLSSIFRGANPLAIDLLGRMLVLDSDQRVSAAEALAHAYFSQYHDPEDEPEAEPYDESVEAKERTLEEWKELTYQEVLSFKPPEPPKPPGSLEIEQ

The term inhibition denotes the change of the read-out against control, counted positive when it falls. Turning to `Cn1c([S+](C)[O-])nc(-c2ccc(F)cc2)c1-c1ccnc(N)c1` (configuration not stated), the inhibition entry in data set [1] and in [2] was “inactive” each time. This compound had an inhibition in data set [3] of 88%.

What is called IC50 is the concentration that inhibits the measured activity by half. The Papp is the rate of passage across a membrane or cell layer, normalised by area and donor concentration. A word on the inhibition in vivo: it is how much of the control response was suppressed. The Cmax is the maximum level reached in the sampled fluid or tissue. By Tmax is commonly meant the time at which the peak concentration occurs. The half-life is the time in which the quantity being followed falls by half. As a reminder, the AUC(0-t) is exposure summed from dosing to a finite time, without extrapolation to infinity. As usually defined, the NOAEL is the highest dose or exposure tested at which no adverse effect was seen. Take `CC(=O)Nc1cc(-c2c(-c3ccc(F)cc3)nc([S+](C)[O-])n2C)ccn1` (configuration not stated): half-maximal inhibition in [4] (IC50) required 213 µM. Besides, the inhibition is 62% in data set [5], 32% in the data set filed under Homo sapiens [6] and “Dose-dependent effect” in the data set listed under Homo sapiens [7]. Further, the Papp at 10 µM in data set [8] is 18.5 ×10⁻⁶ cm/s. In addition, the Drug metabolism result (with Liver; in data set [9]; in data set [28]) was “Metabolite_Detected” each time. For the same compound, in the data set on Rattus norvegicus [10], the inhibition result is “Active”. Further, the inhibition in vivo at 30 mg/kg in the data set on Mus musculus was found to be 95%. The result in the data set on Rattus norvegicus [11] was Active. For the same compound, the Activity with Rattus norvegicus [12] is given as 0.08 U/L; in the data set on Rattus norvegicus [13], 0.08 U/L; with Rattus norvegicus [20] it was “Non-Toxic”; with Rattus norvegicus [21] it was “Non-Toxic”; with Rattus norvegicus [22], “Toxic”; with Cynomolgus monkey it was “Toxic”. Also, the Activity entry is recorded as “Toxic” in the data set on Rattus norvegicus [23], “Toxic” with Rattus norvegicus [24], “Non-Toxic” in the data set with Escherichia coli [26] and “Non-Toxic” in the data set on Escherichia coli [27]. Moreover, the Cmax stood at 14.3 µM in data set [14], 15.6 µM in data set [16] and 8.4 µM in [19]. Moreover, the Tmax in data set [15] was 2 h. The half-life in data set [17] was 7.8 h. The same compound showed an AUC(0-t) in data set [18] of 93.4 µM·h. In [25], this compound had an MTD at 672 h of 20 mg/kg. In data set [25], this compound showed an NOAEL at 672 h above 25 mg/kg.

(Values after ChEMBL document CHEMBL4028848, “Discovery of N-{4-[5-(4-Fluorophenyl)-3-methyl-2-methylsulfanyl-3H-imidazol-4-yl]-pyridin-2-yl}-acetamide (CBS-3595), a Dual p38α MAPK/PDE-4 Inhibitor with Activity against TNFα-Related Diseases” (J Med Chem, 2017).)
